Non-standard residues stand in square brackets, D forms with d. Residues, ends and D or L forms follow the SMILES beside them. ξ: configuration not given here. *: point of attachment. Hydrocinnamoyl = O=C(CCc1ccccc1)*; hCys = N[C@@H](CCS)C(=O)O; Nle = CCCC[C@H](N)C(=O)O; Cbz = O=C(OCc1ccccc1)*; Boc = CC(C)(C)OC(=O)*; ξhCys = NC(CCS)C(=O)O; OBn = c1ccc(CO*)cc1

Broadly, the IC50 is the concentration that inhibits the measured activity by half. One may read the inhibition as the percentage by which the read-out fell short of the control.

The target of assay [1] is T1, Peptidylglycine alpha-amidating monooxygenase (Rattus norvegicus, UniProt P14925).
T1 sequence (P14925 whole entry): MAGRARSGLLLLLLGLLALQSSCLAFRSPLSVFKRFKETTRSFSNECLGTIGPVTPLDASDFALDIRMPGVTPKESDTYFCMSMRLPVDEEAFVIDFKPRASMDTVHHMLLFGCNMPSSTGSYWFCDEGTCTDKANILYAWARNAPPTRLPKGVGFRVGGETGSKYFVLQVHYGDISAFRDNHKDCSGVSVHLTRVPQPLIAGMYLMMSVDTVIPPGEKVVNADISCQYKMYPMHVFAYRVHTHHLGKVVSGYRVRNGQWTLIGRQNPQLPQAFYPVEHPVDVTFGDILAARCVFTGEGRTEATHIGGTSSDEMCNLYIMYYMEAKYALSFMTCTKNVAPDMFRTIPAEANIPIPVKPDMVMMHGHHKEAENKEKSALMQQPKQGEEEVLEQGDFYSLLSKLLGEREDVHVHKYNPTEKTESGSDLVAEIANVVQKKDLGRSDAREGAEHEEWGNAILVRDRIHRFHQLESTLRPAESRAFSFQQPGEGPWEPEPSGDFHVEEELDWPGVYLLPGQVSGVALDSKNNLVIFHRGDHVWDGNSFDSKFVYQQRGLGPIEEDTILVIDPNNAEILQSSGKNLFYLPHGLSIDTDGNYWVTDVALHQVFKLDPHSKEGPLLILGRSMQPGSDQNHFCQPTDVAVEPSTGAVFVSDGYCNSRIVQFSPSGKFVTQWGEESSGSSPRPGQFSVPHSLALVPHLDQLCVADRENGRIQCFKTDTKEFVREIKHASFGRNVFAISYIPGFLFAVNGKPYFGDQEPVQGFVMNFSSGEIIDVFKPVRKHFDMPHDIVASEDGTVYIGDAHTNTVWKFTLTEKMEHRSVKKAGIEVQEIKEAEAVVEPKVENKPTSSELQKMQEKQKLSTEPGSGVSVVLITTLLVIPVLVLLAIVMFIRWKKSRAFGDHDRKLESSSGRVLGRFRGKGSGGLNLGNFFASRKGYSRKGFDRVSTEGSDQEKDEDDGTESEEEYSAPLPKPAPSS
Nature of the assay: Inhibitory activity against peptidylglycine alpha-amidating monooxygenase (PAM) was determined. It counts as functional. Put shortly:
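Partially purified PAM (DEAE cartridge, then Sephacryl 300 SF), 13.5 μU, preincubated with inhibitor 20 min at room temperature in 150 mM TES pH 7.0 with 0.001% Triton-100. Started with N-dansyl-D-Tyr-Phe-Gly (2.0 μM) plus ascorbate (3 mM), quenched with EDTA. Seven or more concentrations in duplicate, three runs; IC50 by least squares on log dose–response.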

For assay [2], the target named is T2, Peptidylglycine alpha-amidating monooxygenase (Rattus norvegicus) (UniProt P14925).
T2 sequence (whole entry): T1 sequence (P14925 whole entry)
Nature of the assay: (§1) Inhibition of PAM on Substance P biosynthesis in the dorsal root ganglion (DRG) cell culture assay. The format is functional, tissue-based. Set-up: concentration or dose not given beside the values. The following applies: concentration not given here. Put shortly:
(§2)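 Rat primary dorsal root ganglion neurons cultured without ascorbate for six days. On day 6 inhibitor added (10 μM), then ascorbate 500 μM 12 h later, incubated overnight. SP measured by RIA with an antibody selective for SP over SP-Gly. SP-Gly found by treating a duplicate sample with 3.5 μg PAM and taking the difference in SP; percent inhibition.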

For assay [3], the target named is T2, Peptidylglycine alpha-amidating monooxygenase (Rattus norvegicus). The description is as §1. It counts as functional, tissue-based. The settings on record: concentration not given here. Put shortly: as §2

`O=C(CCc1ccccc1)N[C@@H](Cc1ccccc1)C(=O)NC1CCSC1=O` (stereo partly specified): the IC50 in assay [1] is greater than 10000 nM. In addition, the inhibition in assay [2] was determined as 37%.
In the case of `CCCC[C@H](NC(=O)CCc1ccccc1)C(=O)NC(CCS)C(=O)O` (stereo partly specified) (Hydrocinnamoyl-[Nle]-[ξhCys]-OH), it took 23 nM to reach half-maximal inhibition in assay [1] (IC50). In addition, the inhibition in assay [3] came to 7%.
In the case of `O=C(CCc1ccccc1)N[C@@H](Cc1ccccc1)C(=O)N[C@H](CCS)C(=O)O`, in assay [1], the concentration for half-maximal inhibition (IC50) stood at 610 nM.
Consider `O=C(CCc1ccccc1)NC(CCS)C(=O)O` (stereo unspecified), for which, in assay [1], half-maximal inhibition (IC50) was put at 7500 nM.
Consider `O=C(CCc1ccccc1)N[C@@H](Cc1ccccc1)C(=O)NC(CCS)C(=O)OCc1ccccc1` (stereo partly specified) (Hydrocinnamoyl-Phe-[ξhCys]-OBn), for which the IC50 in assay [1] is greater than 10000 nM.
On the same count and under the same terms, with `O=C(O)C[C@H](NC(=O)[C@H](Cc1ccccc1)NC(=O)CCc1ccccc1)C(=O)O` (Hydrocinnamoyl-Phe-Asp-OH) the figure was greater than 10000 nM.
In assay [1], `CC(C)(C)OC(=O)N[C@H](Cc1ccc(O)cc1)C(=O)N[C@@H](Cc1ccccc1)C(=O)NCC(=O)O` registered an IC50 of 4000 nM.
On to `O=C(N[C@@H](Cc1ccccc1)C(=O)NC(CCS)C(=O)O)c1cc2ccccc2[nH]1` (stereo partly specified), for which the concentration for half-maximal inhibition (IC50) in assay [1] is 8 nM. The same molecule returned an inhibition in assay [2] of 42%.
Molecule `O=C(CCc1ccc(Cl)c(Cl)c1)N[C@@H](Cc1ccccc1)C(=O)NC(CCS)C(=O)O` (stereo partly specified) returned a concentration for half-maximal inhibition (IC50) in assay [1] of 55 nM. For the same molecule, in assay [2], the inhibition was determined as 37%.
`O=C(CCc1ccccc1)N[C@@H](Cc1ccccc1)C(=O)NC(CCS)C(=O)O` (stereo partly specified): it took 15 nM to reach half-maximal inhibition in assay [1] (IC50). Further, the inhibition in assay [2] stood at 28%.
The molecule `O=C(N[C@@H](Cc1ccccc1)C(=O)NC(CCS)C(=O)O)c1ccc2ccccc2c1` (stereo partly specified) registered a 50% inhibitory concentration (IC50) in assay [1] of 10 nM. Moreover, the inhibition in assay [2] came out at 67%.
The molecule `CCC(C)CC(=O)N[C@@H](Cc1ccccc1)C(=O)N[C@@H](CCS)C(=O)O` (stereo partly specified) registered a half-maximal inhibitory concentration (IC50) in assay [1] of 29 nM. This molecule displayed an inhibition in assay [2] of 10%.
`CC(C)(C)OC(=O)N[C@@H](Cc1ccccc1)C(=O)N[C@@H](CCS)C(=O)O` (Boc-Phe-[hCys]-OH) showed an IC50 in assay [1] of 53 nM.
Still for that read-out and setting: the same measure for `NC(=O)C[C@H](NC(=O)[C@H](Cc1ccccc1)NC(=O)CCc1ccccc1)C(=O)O` (Hydrocinnamoyl-Phe-Asn-OH): greater than 10000 nM; for `CC(C)(C)OC(=O)N[C@H](Cc1ccc(O)cc1)C(=O)N[C@@H](Cc1ccccc1)C(=O)N[C@@H](CS)C(=O)O`: 340 nM.
The same measure, in the same setting: the same measure for `C[C@H](NC(=O)[C@H](Cc1ccccc1)NC(=O)[C@@H](Cc1ccc(O)cc1)NC(=O)OC(C)(C)C)C(=O)O`: greater than 10000 nM; for `CC(C)(C)OC(=O)N[C@H](Cc1ccc(O)cc1)C(=O)N[C@@H](Cc1ccccc1)C(=O)N[C@@H](CO)C(=O)O`: greater than 10000 nM.
The same measure, in the same setting: the same measure for `N[C@H](Cc1ccc(O)cc1)C(=O)N[C@@H](Cc1ccccc1)C(=O)NCC(=O)O`: greater than 10000 nM.
Consider `CSCC[C@H](NC(=O)CCc1ccccc1)C(=O)NC(CCS)C(=O)O` (stereo partly specified), for which, in assay [1], the IC50 stood at 18 nM.
Molecule `CC(C)(C)OC(=O)N[C@H](Cc1ccccc1)C(=O)N[C@@H](Cc1ccccc1)C(=O)N[C@@H](CCS)C(=O)O` gave an IC50 in assay [1] of 39 nM. Besides, in assay [2], the inhibition came to 34%.
`O=C(CCc1ccccc1)N[C@@H](Cc1ccccc1)C(=O)N[C@@H](CS)C(=O)O` (Hydrocinnamoyl-Phe-Cys-OH) yielded a concentration for half-maximal inhibition (IC50) in assay [1] of 330 nM.
For the molecule `O=C(CCc1ccccc1)N[C@@H](Cc1ccccc1)C(=O)NCCCS`, the IC50 in assay [1] came to 1600 nM.
`O=C(O)CNC(=O)[C@H](Cc1ccccc1)NC(=O)[C@@H](Cc1ccc(O)cc1)NC(=O)OCc1ccccc1` yielded an IC50 in assay [1] of 3500 nM.
`CC(C)C[C@H](NC(=O)CCc1ccccc1)C(=O)NC(CCS)C(=O)O` (stereo partly specified) (Hydrocinnamoyl-Leu-[ξhCys]-OH) returned an IC50 in assay [1] of 300 nM.
The same measure, in the same setting: the same measure for `O=C(O)CC[C@H](NC(=O)[C@H](Cc1ccccc1)NC(=O)CCc1ccccc1)C(=O)O` (Hydrocinnamoyl-Phe-Glu-OH): greater than 10000 nM.
The molecule `O=C(CCc1ccccc1)N[C@@H](Cc1ccccc1)C(=O)N[C@@H](CCS)C(=O)O` gave a 50% inhibitory concentration (IC50) in assay [1] of 10 nM. The inhibition in assay [2] came out at 25%.
Regarding `CC(C)[C@H](NC(=O)CCc1ccccc1)C(=O)NC(CCS)C(=O)O` (stereo partly specified) (Hydrocinnamoyl-Val-[ξhCys]-OH), the half-inhibitory concentration (IC50) in assay [1] was 160 nM.
As to `O=C(N[C@@H](Cc1ccccc1)C(=O)N[C@@H](CCS)C(=O)O)OCc1ccccc1` (Cbz-Phe-[hCys]-OH), in assay [1], half-maximal inhibition (IC50) was put at 18 nM. In assay [2], this molecule yielded an inhibition of 40%.
Regarding `CN(C)c1cccc2c(S(=O)(=O)N[C@H](Cc3ccc(O)cc3)C(=O)N[C@@H](Cc3ccccc3)C(=O)NCC(=O)O)cccc12`, 4200 nM corresponded to half-maximal inhibition in assay [1] (IC50).
In the case of `O=C(COc1ccccc1)N[C@@H](Cc1ccccc1)C(=O)NC(CCS)C(=O)O` (stereo partly specified), it took 14 nM to reach half-maximal inhibition in assay [1] (IC50). Further, the inhibition in assay [2] came to 22%.

(Values after ChEMBL document CHEMBL1127299, “Inhibition of peptidylglycine alpha-amidating monooxygenase by N-substituted homocysteine analogs” (J Med Chem, 1994).)
